Assay results from ChEMBL document CHEMBL4689842, “EUbOPEN Chemogenomics Library wave 1” (2021).

How the values were obtained:
Assay type in all cases: toxicity, cell-based
[1] = test system: U2OS; test: Incucyte cell viability with U2OS; details: human, 10 µM, compound concentration 10 uM; note: filed as whole numbers so only -1 and 0 and 1 occur
[2] = test system: Fibroblast; test: Multiplex assay against human fibroblast
In short: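 Imaging took place on a CQ1 microscope at 37°C and 5% CO2 once compound had been added to live cells stained at seeding with Hoechst33342, BioTracker Green Microtubule Cytoskeleton Dye, MitoTracker Red and Annexin V Alexa Fluor 680. CellPathfinder machine-learning gating classed cells as Hoechst high-intensity objects or normal cells, classed normal cells as having healthy, pyknosed or fragmented nuclei, and classed pyknosed cells as mitotic or apoptotic. Tubulin, mitochondrial-mass and membrane-permeability phenotypes are per cents of the healthy-nucleus cells.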

[3] = test system: Fibroblast; test: Incucyte cell viability with human fibroblast; details: 10 µM, compound concentration 10 uM; note: filed as whole numbers so only -1 and 0 and 1 occur
[4] = 6 h, replicate number 1, timepoint 6 hours
[5] = 12 h, replicate number 1, timepoint 12 hours
[6] = 18 h, replicate number 1, timepoint 18 hours
[7] = 24 h, replicate number 1, timepoint 24 hours
[8] = 12 h, 1 µM, compound concentration 1 uM, replicate 1
[9] = 12 h, 1 µM, compound concentration 1 uM, replicate 2
[10] = 12 h, 10 µM, compound concentration 10 uM, replicate 1
[11] = 12 h, 10 µM, compound concentration 10 uM, replicate 2
[12] = 24 h, 1 µM, compound concentration 1 uM, replicate 1
[13] = 24 h, 1 µM, compound concentration 1 uM, replicate 2
[14] = 24 h, 10 µM, compound concentration 10 uM, replicate 1
[15] = 24 h, 10 µM, compound concentration 10 uM, replicate 2
[16] = 48 h, 1 µM, compound concentration 1 uM, replicate 1
[17] = 48 h, 1 µM, compound concentration 1 uM, replicate 2
[18] = 48 h, 10 µM, compound concentration 10 uM, replicate 1
[19] = 48 h, 10 µM, compound concentration 10 uM, replicate 2

Compound: Cl.Cl.Nc1ncnc2c1c(-c1cccc(OCc3ccccc3)c1)cn2[C@H]1C[C@@H](CN2CCC2)C1
- Growth Rate ([1]; 0 h, replicate number 1, timepoint 0 hours): 0
- Growth Rate [1, 4]: 0
- Growth Rate [1, 5]: 0
- Growth Rate ([1]; 12 h, replicate number 2, timepoint 12 hours): 1
- Growth Rate [1, 6]: 0
- Growth Rate ([1]; 18 h, replicate number 2, timepoint 18 hours): 1
- Growth Rate [1, 7]: 0
- Population Apoptotic (%) [2, 8]: 70%
- Population Fragmented Nuclei (%) [2, 8]: 31%
- Population Healthy Nuclei (%) [2, 8]: 48%
- Population Hoechst High Intensity Objects (%) [2, 8]: 22%
- Population Membrane Permeable-Phenotype (%) [2, 8]: 21%
- Population Mitochondria Different-Phenotype (%) [2, 8]: 9%
- Population Mitotic Cells (%) [2, 8]: 29%
- Population Normal (%) [2, 8]: 77%
- Population Pyknosed Nuclei (%) [2, 8]: 20%
- Population Tubulin-Different-Phenotype (%) [2, 8]: 53%
- Total Cell Count [2, 8]: 109
- Population Apoptotic (%) [2, 9]: 29%
- Population Fragmented Nuclei (%) [2, 9]: 11%
- Population Healthy Nuclei (%) [2, 9]: 67%
- Population Hoechst High Intensity Objects (%) [2, 9]: 6%
- Population Membrane Permeable-Phenotype (%) [2, 9]: 3%
- Population Mitochondria Different-Phenotype (%) [2, 9]: 71%
- Population Mitotic Cells (%) [2, 9]: 70%
- Population Normal (%) [2, 9]: 93%
- Population Tubulin-Different-Phenotype (%) [2, 9]: 52%
- Total Cell Count [2, 9]: 55
- Population Apoptotic (%) [2, 10]: 60%
- Population Fragmented Nuclei (%) [2, 10]: 24%
- Population Healthy Nuclei (%) [2, 10]: 39%
- Population Hoechst High Intensity Objects (%) [2, 10]: 38%
- Population Membrane Permeable-Phenotype (%) [2, 10]: 9%
- Population Mitochondria Different-Phenotype (%) [2, 10]: 50%
- Population Mitotic Cells (%) [2, 10]: 40%
- Population Normal (%) [2, 10]: 61%
- Population Pyknosed Nuclei (%) [2, 10]: 36%
- Population Tubulin-Different-Phenotype (%) [2, 10]: 77%
- Total Cell Count [2, 10]: 222
- Population Apoptotic (%) [2, 11]: 85%
- Population Fragmented Nuclei (%) [2, 11]: 22%
- Population Healthy Nuclei (%) [2, 11]: 47%
- Population Hoechst High Intensity Objects (%) [2, 11]: 8%
- Population Membrane Permeable-Phenotype (%) [2, 11]: 77%
- Population Mitochondria Different-Phenotype (%) [2, 11]: 97%
- Population Mitotic Cells (%) [2, 11]: 14%
- Population Normal (%) [2, 11]: 91%
- Population Pyknosed Nuclei (%) [2, 11]: 29%
- Population Tubulin-Different-Phenotype (%) [2, 11]: 97%
- Total Cell Count [2, 11]: 90
- Population Apoptotic (%) [2, 12]: 53%
- Population Fragmented Nuclei (%) [2, 12]: 29%
- Population Healthy Nuclei (%) [2, 12]: 57%
- Population Hoechst High Intensity Objects (%) [2, 12]: 26%
- Population Membrane Permeable-Phenotype (%) [2, 12]: 18%
- Population Mitochondria Different-Phenotype (%) [2, 12]: 3%
- Population Mitotic Cells (%) [2, 12]: 46%
- Population Normal (%) [2, 12]: 73%
- Population Pyknosed Nuclei (%) [2, 12]: 12%
- Population Tubulin-Different-Phenotype (%) [2, 12]: 53%
- Total Cell Count [2, 12]: 141
- Population Apoptotic (%) [2, 13]: 28%
- Population Fragmented Nuclei (%) [2, 13]: 13%
- Population Healthy Nuclei (%) [2, 13]: 64%
- Population Hoechst High Intensity Objects (%) [2, 13]: 6%
- Population Membrane Permeable-Phenotype (%) [2, 13]: 4%
- Population Mitochondria Different-Phenotype (%) [2, 13]: 68%
- Population Mitotic Cells (%) [2, 13]: 71%
- Population Normal (%) [2, 13]: 93%
- Population Pyknosed Nuclei (%) [2, 13]: 21%
- Population Tubulin-Different-Phenotype (%) [2, 13]: 39%
- Total Cell Count [2, 13]: 50
- Population Apoptotic (%) [2, 14]: 84%
- Population Fragmented Nuclei (%) [2, 14]: 18%
- Population Healthy Nuclei (%) [2, 14]: 40%
- Population Hoechst High Intensity Objects (%) [2, 14]: 48%
- Population Membrane Permeable-Phenotype (%) [2, 14]: 5%
- Population Mitochondria Different-Phenotype (%) [2, 14]: 59%
- Population Mitotic Cells (%) [2, 14]: 15%
- Population Normal (%) [2, 14]: 51%
- Population Pyknosed Nuclei (%) [2, 14]: 41%
- Population Tubulin-Different-Phenotype (%) [2, 14]: 67%
- Total Cell Count [2, 14]: 178
- Population Apoptotic (%) [2, 15]: 92%
- Population Fragmented Nuclei (%) [2, 15]: 21%
- Population Healthy Nuclei (%) [2, 15]: 35%
- Population Hoechst High Intensity Objects (%) [2, 15]: 9%
- Population Membrane Permeable-Phenotype (%) [2, 15]: 93%
- Population Mitochondria Different-Phenotype (%) [2, 15]: 96%
- Population Mitotic Cells (%) [2, 15]: 7%
- Population Normal (%) [2, 15]: 90%
- Population Pyknosed Nuclei (%) [2, 15]: 42%
- Population Tubulin-Different-Phenotype (%) [2, 15]: 96%
- Total Cell Count [2, 15]: 104
- Population Apoptotic (%) [2, 16]: 83%
- Population Fragmented Nuclei (%) [2, 16]: 36%
- Population Healthy Nuclei (%) [2, 16]: 56%
- Population Hoechst High Intensity Objects (%) [2, 16]: 28%
- Population Membrane Permeable-Phenotype (%) [2, 16]: 12%
- Population Mitotic Cells (%) [2, 16]: 16%
- Population Normal (%) [2, 16]: 71%
- Population Pyknosed Nuclei (%) [2, 16]: 6%
- Population Tubulin-Different-Phenotype (%) [2, 16]: 33%
- Total Cell Count [2, 16]: 132
- Population Apoptotic (%) [2, 17]: 50%
- Population Fragmented Nuclei (%) [2, 17]: 32%
- Population Healthy Nuclei (%) [2, 17]: 65%
- Population Hoechst High Intensity Objects (%) [2, 17]: 22%
- Population Membrane Permeable-Phenotype (%) [2, 17]: 9%
- Population Mitochondria Different-Phenotype (%) [2, 17]: 5%
- Population Mitotic Cells (%) [2, 17]: 50%
- Population Normal (%) [2, 17]: 77%
- Population Pyknosed Nuclei (%) [2, 17]: 1%
- Population Tubulin-Different-Phenotype (%) [2, 17]: 54%
- Total Cell Count [2, 17]: 145
- Population Apoptotic (%) [2, 18]: 94%
- Population Fragmented Nuclei (%) [2, 18]: 34%
- Population Healthy Nuclei (%) [2, 18]: 25%
- Population Hoechst High Intensity Objects (%) [2, 18]: 32%
- Population Membrane Permeable-Phenotype (%) [2, 18]: 0%
- Population Mitochondria Different-Phenotype (%) [2, 18]: 79%
- Population Mitotic Cells (%) [2, 18]: 5%
- Population Normal (%) [2, 18]: 67%
- Population Pyknosed Nuclei (%) [2, 18]: 40%
- Population Tubulin-Different-Phenotype (%) [2, 18]: 79%
- Total Cell Count [2, 18]: 139
- Population Apoptotic (%) [2, 19]: 81%
- Population Fragmented Nuclei (%) [2, 19]: 14%
- Population Healthy Nuclei (%) [2, 19]: 34%
- Population Hoechst High Intensity Objects (%) [2, 19]: 47%
- Population Membrane Permeable-Phenotype (%) [2, 19]: 9%
- Population Mitochondria Different-Phenotype (%) [2, 19]: 68%
- Population Mitotic Cells (%) [2, 19]: 18%
- Population Normal (%) [2, 19]: 52%
- Population Pyknosed Nuclei (%) [2, 19]: 51%
- Population Tubulin-Different-Phenotype (%) [2, 19]: 63%
- Total Cell Count [2, 19]: 122
- Growth Rate [3, 4]: 0
- Growth Rate [3, 5]: 0
- Growth Rate [3, 6]: 0
- Growth Rate [3, 7]: 0
